Measurements from PMC4696769 (Biochemistry, 2015).
Several values for one entry are separate records, joined by “and”; a condition that tells them apart may be missing. Identical values can stand only once.

Columns and labels:
P133R AKR1D1 [1] = biological target: T1, P133R AKR1D1 (Homo sapiens, UniProt P51857, P133R); assay: Steady-state kinetic analysis of steroid reduction; conditions: for kcat: P133R
WT AKR1D1 [2] = biological target: T2, WT AKR1D1 (Homo sapiens, UniProt P51857); assay: Steady-state kinetic analysis of steroid reduction; type: biochemical; conditions: for kcat: pH 7.0, 37 °C, 7.2 μM NADPH; for Ki: Ki (substrate inhibition; dissociation constant for substrate from the E-NADP+ complex)
WT AKR1D1 [3] = biological target: T2, WT AKR1D1; assay: Multiple turnover reactions, stopped-flow transient kinetics; type: biochemical; conditions: 10 mM potassium phosphate buffer, pH 7, 37 °C
Method in brief: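 Multiple-turnover reactions in stopped-flow. […] Both solutions in 10 mM KPi pH 7.0 with 4% acetonitrile at 37 °C. […] At least three traces averaged, fit to a linear or burst-plus-linear equation giving pseudo-first-order kburst and […] kss.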

P133R AKR1D1 [4] = biological target: T1, P133R AKR1D1; assay: Steroid binding, quenching of energy transfer band of E·NADPH complex
P133R AKR1D1 [5] = biological target: T1, P133R AKR1D1; assay: Multiple turnover reactions, stopped-flow transient kinetics; type: biochemical; conditions: 10 mM potassium phosphate buffer, pH 7, 37 °C
WT AKR1D1 [6] = biological target: T2, WT AKR1D1; assay: Steroid binding, quenching of energy transfer band of E·NADPH complex
WT AKR1D1 [7] = biological target: T2, WT AKR1D1; assay: Cofactor binding, quenching of intrinsic protein fluorescence; conditions: pH 7.0, 37 °C
P133R AKR1D1 [8] = biological target: T1, P133R AKR1D1; assay: as above; conditions: pH 7.0, 37 °C
WT AKR1D1 [9] = biological target: T2, WT AKR1D1; assay: Ligand chase experiment of cofactor; type: binding; conditions: pH 7.0, 37 °C
P133R AKR1D1 [10] = biological target: T1, P133R AKR1D1; assay: Ligand chase experiment of cofactor; type: binding
[11] = substrate: CC(C)CCC[C@@H](C)[C@H]1CC[C@H]2[C@@H]3[C@H](O)CC4=CC(=O)CC[C@]4(C)[C@H]3CC[C@]12C; assay: purified protein, by the assay type; conditions: other: P133R, pH 7.0, 37.0 °C

T2 sequence (P51857 whole entry): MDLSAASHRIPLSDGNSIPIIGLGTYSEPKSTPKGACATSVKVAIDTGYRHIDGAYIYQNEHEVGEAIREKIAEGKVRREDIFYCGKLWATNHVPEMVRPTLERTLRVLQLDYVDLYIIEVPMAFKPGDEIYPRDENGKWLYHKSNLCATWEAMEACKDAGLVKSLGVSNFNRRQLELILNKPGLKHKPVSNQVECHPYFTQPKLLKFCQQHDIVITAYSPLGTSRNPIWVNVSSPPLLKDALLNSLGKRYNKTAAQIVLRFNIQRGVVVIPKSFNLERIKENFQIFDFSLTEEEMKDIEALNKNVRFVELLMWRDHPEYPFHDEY

In the case of `CC(C)CCC[C@@H](C)[C@H]1CC[C@H]2[C@@H]3[C@H](O)CC4=CC(=O)CC[C@]4(C)[C@H]3CC[C@]12C` [7α-hydroxycholest-4-en-3-one], the Ki (P133R AKR1D1 [1]) is reported as 51 ± 27 µM, the “kcat WT/P133R” value (P133R AKR1D1 [1]; 10 mM KPi) is reported as 10 and the “kcat WT/P133R” value (P133R AKR1D1 [1]; 100 mM KPi) is reported as 6.7. The “kcat/Km WT/P133R (fold decrease in catalytic efficiency)” value (P133R AKR1D1 [1]; 100 mM KPi) was 13 and 13.3, the kcat (P133R AKR1D1 [1]; 10 mM KPi) was 0.0017 ± 0.0001 s⁻¹ and the kcat (P133R AKR1D1 [1]; 100 mM KPi, apparent value, enzyme not saturated with NADPH) was 0.0030 ± 0.0005 s⁻¹. The kcat (WT AKR1D1 [2]; 10 mM KPi) was 0.017 ± 0.001 s⁻¹, the kcat (WT AKR1D1 [2]; 100 mM KPi) was 0.020 ± 0.002 s⁻¹ and the Ki (WT AKR1D1 [2]; 10 mM KPi) was 55 ± 14 µM. For the same molecule, the Ki (WT AKR1D1 [2]; 100 mM KPi) was 46 ± 18 µM, the kss (WT AKR1D1 [3]) was 0.010 ± 0.002 s⁻¹ and the Kd (P133R AKR1D1 [4]) was 13.6 ± 1.9 µM. It also gave a kss (P133R AKR1D1 [5]) of 0.004 ± 0.001 s⁻¹ and a Kd (WT AKR1D1 [6]) of 2.2 ± 0.3 µM.

`NC(=O)C1=CN([C@@H]2O[C@H](COP(=O)(O)OP(=O)(O)OC[C@H]3O[C@@H](n4cnc5c(N)ncnc54)[C@H](O)[C@@H]3O)[C@@H](O)[C@H]2O)C=CC1` [NADH] gave a Kd (WT AKR1D1 [7]; 10 mM KPi) of 24.8 ± 1.7 µM, a Kd (WT AKR1D1 [7]; 100 mM KPi) of 34.8 ± 3.5 µM and a Kd (P133R AKR1D1 [8]; 10 mM KPi) of 28.4 ± 1.9 µM. The Kd (P133R AKR1D1 [8]; 100 mM KPi) was 34.5 ± 3.8 µM.

For `NC(=O)c1ccc[n+]([C@@H]2O[C@H](COP(=O)([O-])OP(=O)(O)OC[C@H]3O[C@@H](n4cnc5c(N)ncnc54)[C@H](OP(=O)(O)O)[C@@H]3O)[C@@H](O)[C@H]2O)c1` [NADP^+], the “koff (rate of NADP+ release)” value (WT AKR1D1 [9]; 10 mM KPi) was 0.164 ± 0.007 s⁻¹, the “koff (rate of NADP+ release)” value (WT AKR1D1 [9]; 100 mM KPi) was 0.28 s⁻¹ and 0.276 ± 0.008 s⁻¹ and the Kd (WT AKR1D1 [7]; 10 mM KPi) was 0.0043 ± 0.0006 µM. For the same molecule, the Kd (WT AKR1D1 [7]; 100 mM KPi) was 0.237 ± 0.005 µM, the “koff (rate of NADP+ release)” value (P133R AKR1D1 [10]; 10 mM KPi) was 8.9 ± 0.2 s⁻¹ and the “koff (rate of NADP+ release)” value (P133R AKR1D1 [10]; 100 mM KPi, too fast for instrument (dead time ~1.8 ms)) was >50 s⁻¹. The Kd (P133R AKR1D1 [8]; 10 mM KPi) was 0.08 ± 0.006 µM and the Kd (P133R AKR1D1 [8]; 100 mM KPi) was 27.1 ± 1.3 µM.

For `C[C@]12CCC(=O)C=C1CC[C@@H]1[C@@H]2C(=O)C[C@@]2(C)[C@H]1CC[C@]2(O)C(=O)CO` [cortisone], the kss (WT AKR1D1 [3]) was 0.048 ± 0.001 s⁻¹, the kss (P133R AKR1D1 [5]) was 0.040 ± 0.001 s⁻¹ and the “reduction in Kd versus 7α-hydroxycholest-4-en-3-one” value (WT AKR1D1 [6]; WT) was 4 fold.

In the case of `CC(C)(C)NC(=O)[C@H]1CC[C@H]2[C@@H]3CC[C@H]4NC(=O)C=C[C@]4(C)[C@H]3CC[C@]12C` [finasteride], the Kd (P133R AKR1D1 [4]) is reported as 14.2 ± 1.3 µM and the Kd (WT AKR1D1 [6]) is reported as 3.7 ± 0.2 µM.

B1: P133R AKR1D1 (Homo sapiens; P133R) (protein)
chain: MDLSAASHRIPLSDGNSIPIIGLGTYSEPKSTPKGACATSVKVAIDTGYRHIDGAYIYQNEHEVGEAIREKIAEGKVRREDIFYCGKLWATNHVPEMVRPTLERTLRVLQLDYVDLYIIEVPMAFKPGDEIYRRDENGKWLYHKSNLCATWEAMEACKDAGLVKSLGVSNFNRRQLELILNKPGLKHKPVSNQVECHPYFTQPKLLKFCQQHDIVITAYSPLGTSRNPIWVNVSSPPLLKDALLNSLGKRYNKTAAQIVLRFNIQRGVVVIPKSFNLERIKENFQIFDFSLTEEEMKDIEALNKNVRFVELLMWRDHPEYPFHDEY
In the case of B1, the Km ([11]; 10 mM KPi) is reported as 2.4 ± 0.7 (WT/P133R 0.42) μM and the Km ([11]; 100 mM KPi, apparent value) is reported as 1.0 ± 0.4 (WT/P133R 0.5) μM.
